What is called pKd is the negative decadic logarithm of the Kd, by convention in mol/L. Higher therefore signals a low Kd. In general, MIC refers to the smallest concentration in the dilution series that meets the test's criterion for growth inhibition. A lower MIC goes with a more susceptible organism.

We go through 41 compounds from ChEMBL document CHEMBL2406954, “Improved flavodoxin inhibitors with potential therapeutic effects against Helicobacter pylori infection” (J Med Chem, 2013).

Series [1] in a line: Therapeutic index, ratio of MCC for human HeLa cells to MIC for Helicobacter pylori. The note with it: read-out: TI. It is filed as cell-based.
The nature of series [2]: Binding affinity to Helicobacter pyroli flavodoxin expressed in Escherichia coli by isothermal titration calorimetry analysis. On the set-up: species or system Helicobacter pylori. A digest of the protocol:
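ITC at 25°C: degassed 20 µM protein titrated with ~500 µM inhibitor, both in 50 mM EPPS pH 9.0, 5% DMSO. Injection heats fitted to a 1:1 binding model for Kd.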

Series [3] in a line: Cytotoxicity in human HeLa cells after 24 hrs by XTT assay. It is filed as cell-based. A digest of the protocol:
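HeLa cells, 30,000 per well in DMEM with 10% fetal serum and penicillin/streptomycin. Compound added from DMSO to final 0.1, 0.25, 0.5, 1, 10, 25, 50, 75, 100 µM; DMSO-only controls. 24 h at 37 °C, then medium exchanged for phenol red-free medium, XTT-PMS added, 4 h at 37 °C, absorbance read at 450 and 500 nm. Two experiments, each in triplicate.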

For series [4], the system named is Helicobacter pylori. Put plainly: Antibacterial activity against Helicobacter pylori after 28 hrs by microdilution method. In kind it is functional. A general note: Broth dilution looks for growth in wells or tubes with falling amounts of substance.
Series [5] has as its system Helicobacter pylori. Put plainly: Bactericidal activity against Helicobacter pylori at 2 times MIC. In kind it is functional, organism-based.

Molecules are shown by their SMILES. pKd: −log10 of the molar value. ≈ marks a conversion by molar mass, not a printed value. Calls of active or inactive are those of the source.

As for `O=[N+]([O-])/C=C/c1cc(Cl)cc(Cl)c1`, in series [1], the selectivity ratio worked out at 0.8. The compound also had a pKd in series [2] of 6.17. The compound further returned an MCC at 24 h in series [3] of 2 µM. In series [4], the MIC was found to be 2.4 µM (≈ 0.523 µg/mL).
For the compound `O=[N+]([O-])/C=C/c1c(F)c(F)c(F)c(F)c1F`, the selectivity ratio in series [1] was 0.001. This compound also showed a negative logarithm of the Kd (pKd) in series [2] of 5.00. In series [3], this compound had an MCC at 24 h of 0.01 µM. The same compound came in with an MIC in series [4] of 8 µM (≈ 1.91 µg/mL).
In series [3], `Brc1cccc2nsnc12` returned an MCC at 24 h of 100 µM.
`CN(C)c1ccc([N+](=O)[O-])c2nonc12` returned an MCC at 24 h in series [3] of 100 µM.
Same read-out and setting: the value for `COc1ccc(CSc2ccc(N)c3nonc23)cc1` was 100 µM; that for `O=C(Nc1ccc(Cl)cc1Cl)OCCSc1ccc([N+](=O)[O-])c2nonc12` was 1.7 µM.
In the case of `O=C(O)/C=C/c1cc(C(F)(F)F)cc(C(F)(F)F)c1`, the MCC at 24 h in series [3] amounted to 100 µM.
Consider `O=[N+]([O-])/C=C/c1ccc(F)cc1Br`, for which the selectivity ratio in series [1] came out at 2.1. In series [2], this compound showed a pKd of 4.72. In series [3], this compound had an MCC at 24 h of 10 µM. This compound also returned an MIC in series [4] of 4.8 µM (≈ 1.18 µg/mL).
Regarding `O=[N+]([O-])/C=C/c1cc(C(F)(F)F)ccc1F`, in series [1], the selectivity ratio amounted to 15.1. The pKd in series [2] is 5.36. In series [3], this compound had an MCC at 24 h of 8 µM. Also, the MIC in series [4] is 0.53 µM (≈ 0.125 µg/mL).
In the case of `O=[N+]([O-])/C=C/c1cc(Cl)cc(Br)c1`, the pKd in series [2] is 5.00. For the same compound, in series [3], the MCC at 24 h was determined as 2.7 µM.
Take `O=[N+]([O-])/C=C/c1cc(C(F)(F)F)cc(C(F)(F)F)c1`: the selectivity ratio in series [1] was found to be 1.5. The negative logarithm of the Kd (pKd) in series [2] was 5.46. In series [3], this compound displayed an MCC at 24 h of 3.5 µM. The lowest concentration to inhibit growth in series [4] (MIC) was 2.4 µM (≈ 0.684 µg/mL).
`O=C(Nc1ccccc1)OCCSc1ccc([N+](=O)[O-])c2nonc12`: in series [3], the MCC at 24 h is 2.2 µM.
For `O=[N+]([O-])/C=C/c1ccc(I)cc1`, in series [1], the selectivity ratio came to 9.4. Besides, the pKd in series [2] was 5.18. The compound further showed an MCC at 24 h in series [3] of 10 µM. The same compound gave an MIC in series [4] of 1.06 µM (≈ 0.292 µg/mL). Further, the outcome in series [5] was Active.
In the case of `COC(=O)/C=C/c1cc(C(F)(F)F)cc(C(F)(F)F)c1`, in series [3], the MCC at 24 h was 100 µM.
`COc1ccc(CSc2ccc(S(N)(=O)=O)c3nonc23)cc1` returned an MCC at 24 h in series [3] of 12 µM.
`O=[N+]([O-])/C=C/c1ccc(Cl)c(C(F)(F)F)c1`: the selectivity ratio in series [1] amounted to 4.7. In series [2], this compound gave a negative-log Kd (pKd) of 5.55. Besides, the MCC at 24 h in series [3] was 5 µM. The compound also displayed an MIC in series [4] of 1.06 µM (≈ 0.267 µg/mL).
As for `O=[N+]([O-])C1=Cc2cc(Cl)cc(Cl)c2OC1c1ccc(Br)cc1` (configuration not stated), the pKd in series [2] is 4.60.
Take `CSc1ccc(C2Oc3ccccc3C=C2[N+](=O)[O-])cc1` (configuration not stated): in series [3], the MCC at 24 h turned out to be 1 µM.
For `O=[N+]([O-])C1=Cc2cc(Cl)ccc2OC1c1ccc(F)cc1` (configuration not stated), the MCC at 24 h in series [3] came to 6 µM.
On the same count and under the same terms, the value for `COc1ccc(CCCSc2ccc([N+](=O)[O-])c3nonc23)cc1` was 1 µM.
As for `O=[N+]([O-])/C=C/c1ccc(F)cc1`, the selectivity ratio in series [1] worked out at 18.9. Further, the negative-log Kd (pKd) in series [2] is 4.40. This compound returned an MCC at 24 h in series [3] of 20 µM. In series [4], this compound gave an MIC of 1.06 µM (≈ 0.177 µg/mL). The result in series [5] was Active.
In series [3], `O=C(OCCSc1ccc([N+](=O)[O-])c2nonc12)c1ccc(Cl)cc1Cl` came in with an MCC at 24 h of 4 µM.
As for `O=[N+]([O-])C1=Cc2c(ccc3ccccc23)OC1c1ccc(F)cc1` (configuration not stated), in series [1], the selectivity ratio came out at 8.3. Moreover, the pKd in series [2] was 6.11. Moreover, the MCC at 24 h in series [3] came to 10 µM. In series [4], this compound registered an MIC of 1.2 µM (≈ 0.386 µg/mL). Also, the result in series [5] was Active.
As for `COc1ccc(C(=O)OCCSc2ccc([N+](=O)[O-])c3nonc23)cc1`, the MCC at 24 h in series [3] stood at 8 µM.
`COc1ccc(Sc2ccc([N+](=O)[O-])c3nonc23)cc1`: the selectivity ratio in series [1] stood at 1.5. For the same compound, the negative-log Kd (pKd) in series [2] was 5.59. In series [3], this compound had an MCC at 24 h of 3 µM. In series [4], this compound came in with an MIC of 2 µM (≈ 0.607 µg/mL). Moreover, in series [5], the outcome was Active.
`COc1ccc(C2(C)SCc3cc(C)c(C)cc3CS2)cc1` had an MCC at 24 h in series [3] of 100 µM.
Still for that read-out and setting: the figure for `COc1ccc(CSc2ccc([N+](=O)[O-])c3nonc23)cc1` is 1.7 µM.
Consider `Cc1ccc(Sc2ccc([N+](=O)[O-])c3nonc23)cc1`, for which the MCC at 24 h in series [3] came to 1.3 µM.
As to `O=[N+]([O-])/C=C/c1ccccc1I`, in series [1], the selectivity ratio came out at 0.2. The pKd in series [2] was 4.80. Moreover, the MCC at 24 h in series [3] amounted to 1 µM. In series [4], this compound registered an MIC of 4.8 µM (≈ 1.32 µg/mL).
In the case of `O=[N+]([O-])C1=Cc2cc(Cl)ccc2OC1c1ccc(Cl)cc1` (configuration not stated), the MCC at 24 h in series [3] was determined as 6 µM.
Turning to `O=[N+]([O-])/C=C/c1c(F)cc(Cl)cc1F`, the selectivity ratio in series [1] was determined as 37.7. For the same compound, the pKd in series [2] was 5.13. In series [3], this compound displayed an MCC at 24 h of 20 µM. In series [4], this compound gave a minimum inhibitory concentration (MIC) of 0.53 µM (≈ 0.116 µg/mL). In addition, in series [5], the outcome was Active.
`O=[N+]([O-])C1=Cc2cc(Cl)cc(Cl)c2OC1c1ccc(I)cc1` (configuration not stated) gave an MCC at 24 h in series [3] of 10 µM.
In the case of `COc1cccc(/C=C(\C)[N+](=O)[O-])c1`, the selectivity ratio in series [1] was found to be 0.3. In series [2], the negative logarithm of the Kd (pKd) is 5.26. In series [3], this compound came in with an MCC at 24 h of 0.7 µM. In series [4], this compound yielded a minimum inhibitory concentration (MIC) of 2.4 µM (≈ 0.464 µg/mL).
`O=[N+]([O-])C1=Cc2cc(Cl)ccc2NC1c1ccc(F)cc1` (configuration not stated) gave a negative logarithm of the Kd (pKd) in series [2] of 4.48.
With `O=[N+]([O-])/C=C/c1ccccc1C(F)(F)F`, in series [1], the selectivity ratio was 0.04. Also, the pKd in series [2] is 5.06. In series [3], this compound came in with an MCC at 24 h of 0.1 µM. This compound registered a minimal inhibitory concentration (MIC) in series [4] of 2.4 µM (≈ 0.521 µg/mL).
Compound `O=[N+]([O-])C1=Cc2cc(Cl)cc(Cl)c2OC1c1ccc(F)cc1` (configuration not stated) gave an MCC at 24 h in series [3] of 6 µM.
Compound `NS(=O)(=O)c1ccc(SCCO)c2nonc12` showed an MCC at 24 h in series [3] of 100 µM.
Turning to `O=[N+]([O-])/C=C/c1ccc(Br)cc1`, the selectivity ratio in series [1] stood at 15.1. Besides, in series [2], the pKd was 5.39. In addition, the MCC at 24 h in series [3] came to 8 µM. Moreover, the lowest concentration to inhibit growth in series [4] (MIC) was 0.53 µM (≈ 0.121 µg/mL). Moreover, in series [5], the outcome was Active.
In the case of `COC(=O)C1=C(c2ccccc2Cl)Oc2ccc([N+](=O)[O-])cc2C1`, the MCC at 24 h in series [3] worked out at 70 µM.
In series [3], `CCOC(=O)C1=Cc2cc(Cl)cc(Cl)c2OC1c1ccc(F)cc1` (configuration not stated) displayed an MCC at 24 h of 12 µM.
On to `O=[N+]([O-])/C=C/c1cccc(C(F)(F)F)c1`, for which the selectivity ratio in series [1] was found to be 8.4. For the same compound, the negative logarithm of the Kd (pKd) in series [2] is 5.10. Moreover, in series [3], the MCC at 24 h worked out at 40 µM. In series [4], this compound yielded an MIC of 4.75 µM (≈ 1.03 µg/mL). Further, in series [5], the outcome was Active.
